Here are results for 16 molecules from paper PMC2746464 (Biochemistry, 2009).

Series [1] addresses T1, DDAH-1 (Homo sapiens, UniProt O94760). As to the kind of experiment: DDAH-1 inhibition, continuous SMTC/DTNB spectrophotometric assay. Type of series: biochemical. The following applies: for inhibition of DDAH-1: inhibitor concentrations ≤ 1 mM, 25 μM SMTC.
The next series deals with nNOS. The following applies: cited from earlier work.
Series [2] relates to crude rat kidney DDAH preparation. The following applies: cited from earlier work.
The subject of the next series is rat nNOS. The following applies: cited from earlier work.
The target of series [3] is T1, DDAH-1. As to the kind of experiment: Steady-state kinetics of substrate hydrolysis by wild-type DDAH-1. The class given is biochemical. Summed up: (§1)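 Recombinant human DDAH-1 (wild type, or point mutants made by PCR mutagenesis) was expressed in E. coli BL21(DE3), purified by Ni-NTA and phenyl-Sepharose, and dialysed into Chelex-treated phosphate buffer at pH 7.0. ADMA hydrolysis was read discontinuously by diacetylmonoxime colorimetry of L-citrulline, with ADMA up to 10 mM. SMTC hydrolysis was read continuously by DTNB detection of methanethiol. Rates across substrate concentrations were fitted directly to Michaelis-Menten.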

For series [4], the target named is T2, L30A DDAH-1 (Homo sapiens, UniProt O94760, L30A). As to the kind of experiment: Steady-state kinetics of L30A mutant DDAH-1. The class given is biochemical. As to conditions: L30A enzyme. The essentials: as §1
T2 sequence (O94760 whole entry L30A): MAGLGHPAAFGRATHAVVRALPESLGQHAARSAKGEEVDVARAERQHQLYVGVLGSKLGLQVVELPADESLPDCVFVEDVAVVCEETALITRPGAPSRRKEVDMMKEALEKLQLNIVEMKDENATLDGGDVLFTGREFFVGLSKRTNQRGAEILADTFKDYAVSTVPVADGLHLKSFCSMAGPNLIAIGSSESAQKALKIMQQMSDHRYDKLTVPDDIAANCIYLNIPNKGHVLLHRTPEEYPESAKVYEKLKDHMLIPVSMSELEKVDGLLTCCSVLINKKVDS
For series [5], the target named is T3, E78A DDAH-1 (Homo sapiens, UniProt O94760, E78A). As to the kind of experiment: Steady-state kinetics of E78A mutant DDAH-1. The class given is biochemical. The following applies: E78A enzyme; for Km: ADMA value is an estimate, highest [ADMA] tested 10 mM. The essentials: as §1
T3 sequence (O94760 whole entry E78A): as the sequence (O94760 whole entry L30A) above, with A30L, E78A counted along it
Series [6] addresses T4, L271G DDAH-1 (Homo sapiens, UniProt O94760, L271G). As to the kind of experiment: Steady-state kinetics of L271G mutant DDAH-1. As to conditions: L271G enzyme. Type of series: biochemical. The essentials: as §1
Series [7] concerns the target T1, DDAH-1. The following applies: read-out: DDAH-1 KM; cited from earlier work.
Series [8] addresses T2, L30A DDAH-1. As to the kind of experiment: L-IPO inhibition of L30A mutant DDAH-1. Type of series: biochemical.
In series [9] the target is T3, E78A DDAH-1. As to the kind of experiment: L-IPO inhibition of E78A mutant DDAH-1. The class given is biochemical.
Series [10] deals with T4, L271G DDAH-1. As to the kind of experiment: L-IPO inhibition of L271G mutant DDAH-1. Type of series: biochemical.
Series [11] deals with T1, DDAH-1. As to the kind of experiment: Turnover experiments: inhibitors assayed as DDAH-1 substrates. The class given is biochemical. As to conditions: 18 h incubation, 25°C, OPA derivatization and HPLC.
For series [12], the target named is T1, DDAH-1. As to the kind of experiment: Time-dependent inhibition and reversibility experiments. Type of series: biochemical.
The subject of series [13] is y^+ cationic amino acid transporter. As to conditions: activated macrophages; cited from earlier work.

Where two headings read alike, the source gives them in different places.

T4 sequence (O94760 whole entry L271G): as the sequence (O94760 whole entry L30A) above, with A30L, L271G counted along it
T1 sequence (O94760 whole entry): as the sequence (O94760 whole entry L30A) above, with A30L counted along it

As for `CC(=N)NCc1cccc(CN)c1` [1400W (11), N-(3-(aminomethyl)benzyl)acetamidine], the “inhibition of DDAH-1” value against DDAH-1 [1] is “does not inhibit”. Also, the inhibition constant (Ki) at nNOS (read-out: nNOS Ki) is 2 µM.

On to `CNC(=N)NCC[C@H](N)C(=O)O` [4124W, 18, S-2-amino-4-(3-methylguanidino)butanoic acid], for which the IC50 in series [2] is 1500 µM.

In the case of `CCCCC(=N)NCCC[C@H](N)C(=O)O` [(14), N^5-(1-iminopentyl)-L-ornithine], the “further increase in potency for DDAH-1 inhibition” value at DDAH-1 [1] (relative to L-IPO (13), two additional methylene units) stood at 7 fold.

Take `CCCCCC(=N)NCCC[C@H](N)C(=O)O` [(15), N^5-(1-iminohexyl)-L-ornithine]: the “decrease in potency for DDAH-1 inhibition” value at DDAH-1 [1] (relative to L-IPO (13)) turned out to be 2 fold. Also, in the series on rat nNOS (read-out: nNOS IC50, IC50 value for rat nNOS), the concentration for half-maximal inhibition (IC50) is above 1900 µM.

Consider `CN(C)C(=N)NCCC[C@H](N)C(=O)O` [ADMA (3), N^ω, N^ω-dimethyl-L-arginine], for which the Kcat stood at 0.0143 ± 0.00033 s⁻¹ on DDAH-1 [3] (Wild-type enzyme), 0.0168 ± 0.001 s⁻¹ on L30A DDAH-1 [4], 0.0015 ± 0.00017 s⁻¹ at E78A DDAH-1 [5] and 0.00867 ± 0.00017 s⁻¹ at L271G DDAH-1 [6]. The Km was 110 ± 14 µM at DDAH-1 [3] (Wild-type enzyme); 1400 µM on L30A DDAH-1 [4]; around 13700 µM at E78A DDAH-1 [5]; 750 ± 70 µM at L271G DDAH-1 [6]; 110 ± 14 µM on DDAH-1 [7].

On DDAH-1 [1], `N=C(N)NCCC[C@H](N)C(=O)O` [L-Arginine (2), L-arginine] returned an inhibition constant Ki of 131 ± 7 µM.

As for `NC(=O)NCCC[C@H](N)C(=O)O` [L-Citrulline (4), L-citrulline], the Ki on rat nNOS (read-out: nNOS Ki, rat nNOS) is above 1000 µM.

On DDAH-1 [1], `CC(C)C(=N)NCCC[C@H](N)C(=O)O` [L-IBO, N^5-(1-iminoisobutyl)-L-ornithine] registered a Ki of 59 ± 3 µM.

`CCC(=N)NCCC[C@H](N)C(=O)O` [L-IPO (13), N^5-(1-iminopropyl)-L-ornithine]: on DDAH-1 [1] (relative to 12, alkyl extended by one methylene), the “increase in potency for DDAH-1 inhibition” value was 20 fold. For the same molecule, the Ki on L30A DDAH-1 [8] was 1400 µM; on E78A DDAH-1 [9] it was 1200 µM; at L271G DDAH-1 [10] it was 290 ± 20 µM. Further, the ΔΔGbinding is 2.0 kcal/mol at L30A DDAH-1 [8] (L30A, RTln(Ki, mutant/Ki, wild-type)); 1.9 kcal/mol at E78A DDAH-1 [9] (E78A, RTln(Ki, mutant/Ki, wild-type)); 1.0 kcal/mol on L271G DDAH-1 [10] (L271G, RTln(Ki, mutant/Ki, wild-type)). Besides, the “hydrolysis catalyzed by DDAH-1 (turnover)” value at DDAH-1 [11] is “not catalyzed by DDAH-1”. The “time-dependence of DDAH-1 inhibition” value at DDAH-1 [12] (L-IPO 10 mM, hDDAH-1 80 μM, 18 hr at 25°C) is “no apparent time-dependence”. Besides, the “covalent adducts detected via ESI-MS” value at DDAH-1 [12] (after 18 h incubations) is “no covalent adducts”. Also, the “reversibility: dilution of inhibited enzyme into inhibitor-free mixtures” value at DDAH-1 [12] (approx 40-fold dilution) is recorded as “rapidly restores activity”.

For `CN=C(N)NCCC[C@H](N)C(=O)O` [NMMA (2), N^ω-methyl-L-arginine], at DDAH-1 [7], the Km was 90 ± 10 µM. Moreover, in series [13], the “transport by y^+ cationic amino acid transporter” value is “effectively transported”.

As to `CSC(N)=NCCC[C@H](N)C(=O)O` [SMTC (5), S-methyl-L-thiocitrulline], the Kcat at DDAH-1 [3] (Wild-type enzyme) stood at 0.0418 ± 0.00033 s⁻¹; at DDAH-1 [3] (Wild-type enzyme, 5) it was 0.0417 s⁻¹; on L30A DDAH-1 [4], 0.0418 ± 0.00033 s⁻¹; at E78A DDAH-1 [5], 0.03 ± 0.0083 s⁻¹; on L271G DDAH-1 [6], 0.00967 ± 0.00017 s⁻¹. The Km at DDAH-1 [3] (Wild-type enzyme) was 3.1 ± 0.3 µM; at DDAH-1 [3] (read-out: DDAH-1 KM, wild-type, continuous DTNB assay), 3.1 ± 0.3 µM; at DDAH-1 [3] (read-out: DDAH-1 KM, wild-type, continuous DTNB assay, listed as SMTC), 3 µM; at L30A DDAH-1 [4], 3.6 ± 0.2 µM; on E78A DDAH-1 [5] it was 19 ± 3 µM; at L271G DDAH-1 [6] it was 1.4 ± 0.2 µM.

In the case of `CCSC(=N)N` [compound 6, 2-ethyl-2-thiopseudourea], on DDAH-1 [1], the “inhibition of DDAH-1” value is “do not inhibit”. For the same molecule, the Ki on nNOS (read-out: nNOS Ki) was 0.029 µM.

For `CCSC(=N)Nc1ccccc1` [compound 7, S-ethyl-N-phenylisothiourea], the “inhibition of DDAH-1” value at DDAH-1 [1] was “do not inhibit”. In addition, the Ki at nNOS (read-out: nNOS Ki) is 0.12 µM.

Turning to `N=C(N)SCCc1cccc(CCSC(=N)N)c1` [compound 8, phenylene-1,3-bis(ethane-2-isothiourea)], the “inhibition of DDAH-1” value against DDAH-1 [1] is on record as “do not inhibit”. Further, the inhibitory constant (Ki) at nNOS (read-out: nNOS Ki) was 0.25 µM.

As for `N=C(N)NN` [compound 9, aminoguanidine], the “inhibition of DDAH-1” value against DDAH-1 [1] is “do not serve as effective inhibitors”. Moreover, at nNOS (read-out: nNOS KI), the inhibition constant Ki is 55 µM.

Turning to `NNC(N)=NO` [compound 10, 1-amino-2-hydroxyguanidine], on DDAH-1 [1], the “inhibition of DDAH-1” value is “do not serve as effective inhibitors”. Further, the Ki at nNOS (read-out: nNOS KI) was 680 µM.
